High-throughput results as filed in PubChem BioAssay.
Only some compounds are listed: those with a hit (about 2.3% of all), similar ones and a draw of the others.
CSN inh: inhibitors of human CSN-mediated cullin deneddylation; Purified CSN, SCF-Nedd8-OG deneddylation, fluorescence polarization; inhibition, % at 12.5 µM; 360,000 tested, 0.38% active; AID 651999;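 active = pattern-corrected inhibition above about 35%, with an unprinted fluorescence ratio check between 0.5 and 1.5, limit read from the data, passing the limit was not always enough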;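 note: 0% = enzyme with substrate and 100% = substrate without enzyme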
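test system = HEK293T-derived human Csn5 enzyme | amount = 0.24 nM Csn5 enzyme, final concentration | medium = Tris/NaCl/DTT buffer, pH 7.5 | schedule = 90 min reaction at room temperature | signal = FP | evaluation = inhibition of Csn5 cleavage, % | compound dosing = single dose of 12.5 µM compound with 0.25% DMSO | probe or stimulus = 10 nM SCFSkp2-Nedd8OG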
CRFR2-BP ag: CRF-BP/CRF-R2 complex agonism; HEK293 CRF-R2/CRF-BP, calcium dye fluorescence (FLIPR); percent of saturating CRF peptide response; activation, % at 13.2 µM; 350,000 tested, 0.46% active; AID 588473;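 active = activation of at least 50%, plus an integration ratio under a set limit after plate pattern correction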;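 note: plate controls were neutral control wells without compound for no effect and CRF at EC100 for full effect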
Rpn11 inh: inhibitors of human proteasome Rpn11; O00487; human 26S proteasome, Ub4-pepOG fluorescence polarization; 20S core pre-blocked with epoxomicin; calls only at 20 µM; 360,000 tested, 0.59% active; AID 588493;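 active = inhibition at 20 µM, scaled to each plate's controls, above about 33%, limit read from the data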
TPT1 inhibitor: C. albicans TPT1 enzyme inhibition | recombinant caTPT1, FP RNA substrate dephosphorylation | inhibition, % at 5 µM | 300,000 tested, 0.81% active;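 active = inhibition above the mean of all tested compounds plus 3 SD, set per screening campaign, cut at about 24% in these data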;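 note: plate controls were DMSO alone for no effect and ferristatin control at 100 nM for full effect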
CRFR2-BP antag: blocks CRF-induced signaling of the CRF-BP/CRF-R2 complex. inhibition, % at 11.8 µM. 350,000 tested, 0.59% active. HEK293 CRF-R2/CRF-BP, CRF-induced calcium fluorescence;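 active = inhibition of the ligand-induced calcium signal above about 50% at the single tested concentration, limit read from the data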
HNF4A DNA FP: change in binding of human HNF4 alpha to DNA. P41235. HNF4a-FITC DNA binding, fluorescence polarization, 1 h. activity change, % at 10 µM. 360,000 tested, 0.3% active. AID 1224865; in the data active = activity change above about 30%, passing the limit was not always enough
Target sequence (P41235 whole entry, looked up): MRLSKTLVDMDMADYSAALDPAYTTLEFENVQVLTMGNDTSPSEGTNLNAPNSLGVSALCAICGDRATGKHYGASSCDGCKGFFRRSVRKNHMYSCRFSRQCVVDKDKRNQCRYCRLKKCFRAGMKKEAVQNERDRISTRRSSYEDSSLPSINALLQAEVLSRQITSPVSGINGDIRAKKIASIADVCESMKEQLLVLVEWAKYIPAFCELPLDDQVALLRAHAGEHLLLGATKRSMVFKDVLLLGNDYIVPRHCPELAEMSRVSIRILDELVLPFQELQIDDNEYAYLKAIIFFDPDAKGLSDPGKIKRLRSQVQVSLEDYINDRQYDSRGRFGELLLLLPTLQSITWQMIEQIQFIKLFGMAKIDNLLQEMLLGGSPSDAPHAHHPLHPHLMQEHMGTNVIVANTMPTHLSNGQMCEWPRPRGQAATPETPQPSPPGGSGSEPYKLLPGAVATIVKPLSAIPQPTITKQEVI
Numbers without * were called inactive; i = inactive; nt = not tested or not shown; + = active, no number.

SMILES	CSN inh	CRFR2-BP ag	Rpn11 inh	TPT1 inhibitor	CRFR2-BP antag	HNF4A DNA FP
O=C(Nc1ccccc1N1CCCCC1)C1CCN(C(=O)c2ccc(Cl)cc2)CC1	-5	3	i	0	100*	0
CSc1ccccc1Sc1cc(C(=O)O)c2ccccc2n1	-9	-1	i	1	-1	-2
O=C1NC[C@H](CC2CCCCC2)N(CCc2cccc(F)c2)C1=O	38*	5	i	-3	-12	4
COc1cccc(/C=C2\C(=O)C(=O)c3ccccc32)c1	6	-3	i	3	76*	2
Cc1ccc(NN2C(=O)C=C(c3ccc(Cl)cc3)C2=O)cc1	-4	61*	i	3	-68	1
COc1cc(CNc2ccccc2SC)ccc1O	-1	-3	i	-1	55*	15
Cc1ccccc1-n1c(=O)n(Cc2ccc(C(=O)O)cc2)c(=O)c2[nH]cnc21	0	-1	i	-1	6	-4
COC(=O)c1ccccc1NC(=O)CN1CCCCC1	2	-1	i	1	-7	1
O=C(CSc1nnc(Cc2cccs2)n1Cc1ccco1)Nc1cc(Cl)cc(Cl)c1	19	6	i	0	-2	-1
O=C(NNC(=O)c1cccc(S(=O)(=O)N2CCCCC2)c1)c1ccccc1	6	0	i	nt	103*	-1
Cc1ccc(C)c2nc3sc(C(=O)N4CCCc5ccccc54)c(N)c3cc12	5	60*	i	22	-154	56*
COC(=O)COc1cccc2c(=O)n(CC(=O)N3CCC(C)CC3)ccc12	0	2	i	-5	6	-3
Cn1c(SCC(=O)N2CCCc3ccccc32)nc2cccnc21	0	-4	i	1	56*	2
COc1ccc([N+](=O)[O-])cc1NCc1ccccc1	-8	-4	i	2	98*	1
O=S(=O)(c1ccccc1)n1ccc2ccccc21	0	0	i	-1	15	3
O=C(Nc1nc2ccc(S(=O)(=O)N3CCCC3)cc2s1)c1ccccn1	2	3	i	1	65*	0
CCOc1ccc(NS(=O)(=O)c2ccc(NC(=O)[C@@H]3CCCC[C@@H]3C(=O)O)cc2)cc1	-9	189*	i	0	-225	2
CN(C)CCCNC(=O)c1cc(C(=O)c2ccccc2)c[nH]1	4	-1	i	-1	7	1
O=C(COC(=O)CSc1nnc(-c2ccc(Cl)cc2)o1)Nc1cc(Cl)ccc1Cl	7	4	i	-1	40	1
COc1ccccc1N1CCN(C(=O)CSc2nnc(NC(=O)C3CC3)s2)CC1	2	-1	i	1	4	1
Cc1noc(C)c1COC(=O)Cc1ccc(Cl)cc1	2	0	i	-3	6	2
CC(=O)Nc1ccccc1C(=O)N1CCN(Cc2ccccc2)CC1	1	5	i	-1	-3	-2
O=C(COc1cccc(Cl)c1)Nc1ccc(N2CCOCC2)cc1	-1	7	i	-4	80*	0
O=C(N/N=C/c1cccnc1)c1ccc(NC(=O)c2ccc(Cl)cc2)cc1	6	0	i	-2	10	17
CN(C)c1ccc(NC(=O)COC(=O)Cn2nnc3ccccc32)cc1	-6	0	i	0	93*	-3
SMILES	CSN inh	CRFR2-BP ag	Rpn11 inh	TPT1 inhibitor	CRFR2-BP antag	HNF4A DNA FP
Cc1cc(N2CCN(S(=O)(=O)c3ccc(Cl)cc3)CC2)c2ccccc2n1	-1	0	i	2	62*	0
COc1ccc(-c2csc(COC(=O)C(C)(C)C)n2)cc1	105*	1	i	-1	19	22
COc1ccc(NC(=O)CN(C)S(=O)(=O)c2ccccc2)c([N+](=O)[O-])c1	5	0	i	3	-29	39*
O=C1NC(=S)S/C1=C\c1cc(Cl)ccc1Cl	9	30	i	nt	70*	-1
O=C(Nc1ccc(Cl)cn1)c1cccc(S(=O)(=O)N2CCCC2)c1	3	0	i	-3	58*	-3
Cn1cccc1Cc1nnc(SCC(=O)NCc2ccccc2)n1-c1ccc(F)cc1	3	-2	i	-1	4	-1
CCN=C1SC(C(=O)Nc2ccc(Cl)c(Cl)c2)CC(=O)N1CC (stereo not given)	79*	0	i	3	-14	-1
O=C(C[C@H]1C[C@@H]2c3cc(NS(=O)(=O)c4ccccc4)ccc3O[C@@H]2[C@H](CO)O1)N1CCOCC1	-1	0	i	nt	52*	3
Clc1cccc2sc(N3CCCC3)nc12	0	-2	i	-3	-12	-1
Nc1c(/C=C2/C=CC(=O)C(O)=C2)c(=O)nc2sc(CC(=O)N3CCOCC3)nn12	53	-1	i	nt	-4	-1
CC(C)CC1C(=O)N(Cc2cn(CCC3OCCO3)nn2)CCS(=O)(=O)N1Cc1ccc(-c2cccc(CO)c2)cc1 (stereo not given)	8	6	i	nt	2	-2
Cc1ccccc1C(=O)NNC(=S)NC(=O)c1ccc(Cl)cc1Cl	6	158*	i	3	-62	4
Cc1nn(C)c(Oc2cccc(Cl)c2)c1C(=O)Nc1ccc(F)cc1F	-5	0	i	1	14	-2
COC(=O)c1ccccc1-c1ccc(/C=C2\C(=O)N(c3ccccc3)N=C2c2ccccc2)o1	2	2	i	-5	3	-5
Cc1cc(C)n(-c2nc3nonc3nc2Nc2cccc(C)c2C)n1	57*	3	i	3	-13	-14
Cn1c(CCNC(=O)c2ccco2)nc2cc(NC(=O)c3ccco3)ccc21	-5	0	i	-2	108*	-1
COc1ccc(F)cc1S(=O)(=O)NCc1cc(=O)n(C)c(=O)n1C	-2	5	i	-2	3	0
O=Nc1nc2ncccn2c1-c1ccccc1	-1	7	i	nt	58*	8
CC1=CCC2C(=O)N(c3ccc(C(=O)Nc4ccccc4Cl)cc3)C(=O)C2C1 (stereo not given)	-8	-3	i	-1	-32	-4
O=C(c1ccc(C23CC4CC(CC(C4)C2)C3)o1)N1CCOCC1	5	-3	i	-4	21	-2
O=C(Cc1n[nH]c(=O)c2ccccc12)Nc1cc(C(F)(F)F)ccc1-n1cncn1	4	-1	i	nt	28	2
O=C(COc1ccccc1)NCc1ccco1	3	4	i	nt	65*	4
